Laboratory results: ChEMBL document CHEMBL1138288, “2-phenylimidazopyridines, a new series of Golgi compounds with potent antiviral activity” (J Med Chem, 2007)

How the values were obtained:
[1] = Inhibition of IgE production in antigen-sensitized BALB/c mouse spleen cells; type: functional, tissue-based
Human alphaherpesvirus 2 = assay: Antiviral activity against HSV2-infected Vero cells; type: functional, organism-based
Vaccinia virus = assay: Antiviral activity against Vaccinia virus-infected Vero cells; type: functional, organism-based, Orthopoxvirus vaccinia
[2] = system: Vesicular stomatitis virus; assay: Antiviral activity against VSV-infected Vero cells; type: functional, organism-based
[3] = system: California encephalitis virus; assay: Antiviral activity against California encephalitis virus-infected Vero cells; type: functional, cell-based
San Angelo virus = assay: Antiviral activity against San Angelo virus-infected Vero cells; type: functional, organism-based
Simian virus 40 = assay: Antiviral activity against SV40-infected Vero cells; type: functional, organism-based; conditions: Betapolyomavirus macacae
How it was run: (§1)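 Cells were seeded at about 50 000/well and infected 24 h later at MOI 0.1 or less, with drug added alongside. Once infectivity was evident, cells were washed and stained with methylene blue/carbol fuchsin in methanol for 10 min at room temperature.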

Murine hepatitis virus = assay: Antiviral activity against mouse hepatitis virus-infected NCTC clone-1469 cells; type: functional, organism-based; conditions: Murine coronavirus; how it was run: as §1
Modoc virus = assay: Antiviral activity against Modoc virus-infected HeLa-H1 cells; type: functional, organism-based
Enterovirus = assay: Antiviral activity against Rhinovirus-infected HeLa-H1 cells; type: functional, organism-based
[4] = California encephalitis virus, Vero

SMILES | IC50 ([1]; Mus musculus, BALB/c, Spleen) [nM] | IC50 (Human alphaherpesvirus 2; Human alphaherpesvirus 2, Vero) [nM] | IC50 (Vaccinia virus; Orthopoxvirus vaccinia, Vero) [nM] | IC50 [2] [nM] | IC50 [3, 4] [nM] | IC50 (San Angelo virus; San Angelo virus, Vero) [nM] | IC50 (Simian virus 40) [nM] | IC50 (Murine hepatitis virus) [nM] | IC50 (Modoc virus) [nM] | IC50 (Enterovirus; Enterovirus, HeLa H1) [nM] | IC50 [1] [nM] | IC50 (Human alphaherpesvirus 2; vero) [nM] | IC50 (Vaccinia virus; vero) [nM] | IC50 ([3]; vero) [nM] | IC50 (San Angelo virus; vero) [nM] | IC50 (Enterovirus; hela-h1) [nM]
O=C(NC12CC3CC(C1)C(=O)C(C3)C2)c1cc2nc(-c3ccc(NC(=O)C45CC6CC(CC(O)(C6)C4)C5)cc3)[nH]c2cn1 | 140 | > 2000 | > 2000 | > 2000 | 200 | 200 | > 2000 | > 600 | > 600 | 100 | – | – | – | – | – | –
O=C1C2CC3CC1CC(C(=O)Nc1ccc(-c4nc5cc(NC(=O)C67CC8CC(C6)C(=O)C(C8)C7)ncc5[nH]4)cc1)(C3)C2 | 45 | > 2000 | > 2000 | > 2000 | 200 | 200 | 1000 | > 600 | > 600 | > 2000 | – | – | – | – | – | –
O=C(Nc1ccc(-c2nc3cc(NC(=O)C4CCCCC4)ccc3[nH]2)cc1)C1CCCCC1 | 5 | 170 | 200 | 1000 | 200 | 200 | 1000 | 20 | 50 | 160 | – | – | – | – | – | –
O=C(NC12CC3CC(CC(C3)C1)C2)c1cc2nc(-c3ccc(NC(=O)C45CC6CC(CC(C6)C4)C5)cc3)[nH]c2cn1 | 10 | 30 | 140 | > 2000 | 60 | 60 | > 2000 | 20 | 100 | 40 | – | – | – | – | – | –
O=C(Nc1cc2nc(-c3ccc(NC(=O)C45CC6CC(CC(C6)C4)C5)cc3)[nH]c2cn1)c1ccccn1 | 10 | 75 | 500 | 1000 | 60 | 60 | > 2000 | 60 | 60 | 60 | – | – | – | – | – | –
O=C1C2CC3CC1CC(C(=O)Nc1ccc(-c4nc5cc(NC(=O)C67CC8CC(CC(C8)C6)C7)ncc5[nH]4)cc1)(C3)C2 | 4 | 250 | 400 | > 2000 | 200 | 200 | > 2000 | 200 | > 600 | > 2000 | – | – | – | – | – | –
O=C(Nc1ccccn1)c1ccc2[nH]c(-c3ccc(NC(=O)C45CC6CC(CC(C6)C4)C5)cc3)nc2c1 (stereo in doubt; 1h) | – | – | – | > 2000 | – | – | > 2000 | 20 | 60 | – | 4 | 30 | 40 | 60 | 20 | 20
O=C(Nc1ccc(-c2nc3cc(NC(=O)C4CCCCC4)ccc3[nH]2)cc1)c1ccc(Cl)c(Cl)c1 | 3 | 60 | 600 | > 2000 | 200 | 60 | > 2000 | 20 | 20 | 200 | – | – | – | – | – | –
O=C(Nc1ccc(-c2nc3cc(NC(=O)C45CC6CC(CC(C6)C4)C5)ccc3[nH]2)cc1)C12CC3CC(CC(C3)C1)C2 | 1 | 20 | 400 | > 2000 | 30 | 60 | 1200 | 12 | 20 | 60 | – | – | – | – | – | –
O=C(Nc1ccc(-c2nc3cc(NC(=O)C45CC6CC(CC(C6)C4)C5)ncc3[nH]2)cc1)C12CC3CC(C1)C(O)C(C3)C2 (stereo not given) | 1 | 60 | 120 | 1000 | 200 | 60 | > 2000 | 20 | 20 | 10 | – | – | – | – | – | –
O=C(Nc1ccc(-c2nc3cc(C(=O)NC45CC6CC(CC(C6)C4)C5)ncc3[nH]2)cc1)c1ccc(Cl)cc1 | 3 | 20 | 40 | > 2000 | 60 | 20 | > 2000 | 60 | 20 | 400 | – | – | – | – | – | –
O=C(NC12CC3CC(CC(C3)C1)C2)c1ccc2[nH]c(-c3ccc(NC(=O)C45CC6CC(CC(C6)C4)C5)cc3)nc2c1 | 5 | 40 | 600 | > 2000 | 60 | 20 | > 2000 | 20 | 60 | 20 | – | – | – | – | – | –
O=C(Nc1ccccn1)c1ccc2[nH]c(-c3ccc(NC(=O)C45CC6CC(CC(C6)C4)C5)cc3F)nc2c1 | 10 | 150 | 600 | > 2000 | 200 | 200 | > 2000 | 60 | 60 | 400 | – | – | – | – | – | –
O=C(Nc1ccc(-c2nc3cc(C(=O)NC45CC6CC(CC(C6)C4)C5)ccc3[nH]2)cc1)c1ccc(Cl)c(Cl)c1 | 1 | 20 | 20 | > 2000 | 20 | 6 | > 2000 | 8 | 6 | 20 | – | – | – | – | – | –
CC(=O)OC1CCC(C(=O)Nc2ccc(-c3nc4cc(NC(=O)C5CCC(OC(C)=O)CC5)ccc4[nH]3)cc2)CC1 (stereo not given) | 1000 | > 2000 | > 2000 | 1000 | > 2000 | > 2000 | 1500 | > 600 | > 600 | > 2000 | – | – | – | – | – | –
O=C(Nc1ccc(-c2nc3cc(C(=O)NC45CC6CC(C4)C(=O)C(C6)C5)ncc3[nH]2)cc1)c1ccc(Cl)cc1 | 0.15 | 40 | 40 | 1000 | 200 | 135 | > 2000 | 100 | > 600 | 20 | – | – | – | – | – | –
O=C(Nc1ccc(-c2nc3cc(NC(=O)C45CC6CC(C4)C(O)C(C6)C5)ncc3[nH]2)cc1)C12CC3CC(CC(C3)C1)C2 (stereo not given) | 0.15 | 90 | 400 | > 2000 | 60 | 60 | 1000 | 200 | 20 | 20 | – | – | – | – | – | –
O=C(Nc1ccccn1)c1cc2nc(-c3ccc(NC(=O)C45CC6CC(CC(C6)C4)C5)cc3)[nH]c2cn1 | 120 | 600 | 1500 | > 2000 | 40 | 40 | > 2000 | 50 | 600 | 200 | – | – | – | – | – | –
O=C(Nc1ccc(-c2nc3cc(NC(=O)C4CCCCC4)ncc3[nH]2)cc1)C1CCCCC1 | 1.5 | 20 | 60 | > 2000 | 60 | 20 | > 2000 | 15 | 6 | 60 | – | – | – | – | – | –
